Experimental data taken from ChEMBL document CHEMBL1152768, “4-Benzyloxy-gamma-sultone derivatives: discovery of a novel family of non-nucleoside inhibitors of human cytomegalovirus and varicella zoster virus” (J Med Chem, 2009).
Calls of active or inactive are those of the source. The rule behind the calls is not given here.

Columns and labels:
Human betaherpesvirus 5 [1] = assay: Antiviral activity against HCMV Davis infected in human HEL cells assessed inhibition of virus-induced cytopathicity after 7 days postinfection; format: functional, organism-based; settings: Human betaherpesvirus 5, Davis, 168 h
Summary of the method: (§1)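 HEL fibroblasts were infected at 100 PFU. After 2 h, residual virus was removed and medium with test compound was added at several concentrations, in duplicate. Cells were incubated 7 days at 37 °C, fixed with ethanol and stained with Giemsa.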

Human betaherpesvirus 5 [2] = assay: Antiviral activity against HCMV AD169 infected in human HEL cells assessed inhibition of virus-induced cytopathicity after 7 days postinfection; format: functional, organism-based; settings: Human betaherpesvirus 5, AD169, HEL, 168 h; summary of the method: as §1
Human alphaherpesvirus 3 [3] = assay: Antiviral activity against thymidine kinase expressing Varicella zoster virus Oka infected in human HEL cells assessed reduction in viral plaque formation; format: functional, organism-based; settings: Human alphaherpesvirus 3, Oka
Summary of the method: (§2)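 Confluent HEL cell monolayers were inoculated with VZV at 20 PFU per well. Residual virus was removed after 2 h, and compound was added at varying concentrations, in duplicate.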

Human alphaherpesvirus 3 [4] = assay: Antiviral activity against thymidine kinase deficient Varicella zoster virus 07/1 infected in human HEL cells assessed reduction in viral plaque formation; format: functional, organism-based; settings: Human alphaherpesvirus 3, HEL; summary of the method: as §2
[5] = Cytotoxicity against human HEL cells assessed as morphological alteration after 3 days; format: cell-based
Summary of the method: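 HEL cultures were examined under the microscope. MCC was recorded as the compound concentration causing a microscopically detectable alteration of normal cell morphology.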

[6] = Cytotoxicity against human HEL cells assessed as reduction of growth after 3 days; format: cell-based
Summary of the method: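 HEL cells were seeded at 5 × 10³ cells/well and grown 24 h before compound was added at different concentrations. After 3 days at 37 °C, cells were counted with a Coulter counter. CC50, the concentration halving growth relative to untreated controls, was read from plots of cell number (% of control) against concentration.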

[7] = Therapeutic index, ratio of CC50 for human HEL cells to EC50 for Human cytomegalovirus; format: cell-based; settings: read-out: Ratio CC50/EC50
Summary of the method: (§3)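 Index calculated as CC50 (HEL cell growth, 3 days, Coulter count) divided by EC50 from the HEL-cell antiviral assays: HCMV cytopathicity at 7 days for line 18, VZV plaque reduction at 5 days for line 19.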

[8] = Therapeutic index, ratio of CC50 for human HEL cells to EC50 for Varicella zoster virus; format: cell-based; settings: read-out: Ratio CC50/EC50; summary of the method: as §3
Human betaherpesvirus 5 [9] = assay: Antiviral activity against ganciclovir-resistant HCMV AD169 clone 4 infected in HEL cells assessed as inhibition of virus-induced cytopathicity; format: functional, organism-based; settings: Human betaherpesvirus 5, AD169, HEL
Human betaherpesvirus 5 [10] = assay: Antiviral activity against foscarnet-resistant HCMV AD169 clone C infected in HEL cells assessed as inhibition of virus-induced cytopathicity; format: functional, organism-based; settings: Human betaherpesvirus 5, AD169, HEL
Human betaherpesvirus 5 [11] = assay: Antiviral activity against cidofovir HCMV AD169 clone 5 infected in human HEL cells assessed as inhibition of virus-induced cytopathicity; format: functional, organism-based; settings: Human betaherpesvirus 5, AD169, HEL
Human betaherpesvirus 5 [12] = assay: Antiviral activity against PMEDAP-resistant HCMV AD169 clone 4 infected in HEL cells assessed as inhibition of virus-induced cytopathicity; format: functional, organism-based; settings: Human betaherpesvirus 5, AD169, HEL
Human betaherpesvirus 5 [13] = assay: Antiviral activity against HPMPA-resistant HCMV AD169 clone 2 mutant infected in HEL cells assessed as inhibition of virus-induced cytopathicity; format: functional, organism-based; settings: Human betaherpesvirus 5, AD169, HEL
Human betaherpesvirus 5 [14] = assay: Antiviral activity against acyclovir-resistant HCMV AD169 clone 1 infected in HEL cells assessed as inhibition of virus-induced cytopathicity; format: functional, organism-based; settings: Human betaherpesvirus 5, AD169, HEL
Human betaherpesvirus 5 [15] = assay: Antiviral activity against wild type HCMV AD169 infected in HEL cells assessed as inhibition of virus-induced cytopathicity; format: functional, organism-based; settings: Human betaherpesvirus 5, AD169, HEL
Summary of the method: (§4)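 HEL fibroblast cultures infected at 100 PFU input. After 2 h, residual virus was removed and compound-containing medium was added at varying concentrations, in duplicate. Cells were incubated 7 days at 37 °C, ethanol-fixed and Giemsa-stained, and cytopathicity was scored microscopically.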

Human betaherpesvirus 5 [16] = assay: Antiviral activity against wild type HCMV Davis infected in HEL cells assessed as inhibition of virus-induced cytopathicity; format: functional, organism-based; settings: Human betaherpesvirus 5, Davis; summary of the method: as §4
[17] = tested on: Mammalian orthoreovirus 3; assay: Antiviral activity against Reovirus 3 infected in african green monkey Vero cells; format: functional, organism-based
Sindbis virus = assay: Antiviral activity against Sindbis virus infected in african green monkey Vero cells; format: functional, organism-based
Coxsackievirus B4 [18] = assay: Antiviral activity against Coxsackievirus B4 infected in african green monkey Vero cells; format: functional, organism-based
[19] = tested on: Vesicular stomatitis virus; assay: Antiviral activity against VSV infected in human HeLa cells; format: functional, organism-based
Human alphaherpesvirus 1 [20] = assay: Antiviral activity against HSV1 KOS infected in human HEL cells; format: functional, organism-based
Coxsackievirus B4 [21] = assay: Antiviral activity against Coxsackievirus B4 infected in human HeLa cells; format: functional, organism-based
[22] = tested on: Respiratory syncytial virus; assay: Antiviral activity against RSV infected in human HeLa cells; format: functional, organism-based
Human alphaherpesvirus 1 [23] = assay: Antiviral activity against acyclovir-resistant […]-deficient HSV1 infected in human HEL cells; format: functional, organism-based
Human alphaherpesvirus 2 = assay: Antiviral activity against HSV2 infected in human HEL cells; format: functional, organism-based
Vaccinia virus = assay: Antiviral activity against Vaccinia virus infected in human HEL cells; format: functional, organism-based; settings: Orthopoxvirus vaccinia
[24] = tested on: Vesicular stomatitis virus; assay: Antiviral activity against VSV infected in human HEL cells; format: functional, organism-based
Punta Toro virus = assay: Antiviral activity against Punta Toro virus infected in african green monkey Vero cells; format: functional, organism-based
Human alphaherpesvirus 3 [25] = assay: Antiviral activity against Varicella zoster virus YS infected in human HEL cells assessed reduction in viral plaque formation; format: functional, organism-based; settings: Human alphaherpesvirus 3, YS
Human respirovirus 3 = assay: Antiviral activity against Parainfluenza virus 3 infected in african green monkey Vero cells; format: functional, organism-based
Human alphaherpesvirus 3 [26] = assay: Antiviral activity against Varicella zoster virus YSR infected in human HEL cells assessed reduction in viral plaque formation; format: functional, organism-based; settings: Human alphaherpesvirus 3, YSR

Compound	EC50 (Human betaherpesvirus 5 [1])	EC50 (Human betaherpesvirus 5 [2])	EC50 (Human alphaherpesvirus 3 [3])	EC50 (Human alphaherpesvirus 3 [4])	MCC at 72 h [5]	CC50 at 72 h [6]	EC50 (Human betaherpesvirus 5 [9])	EC50 (Human betaherpesvirus 5 [10])	EC50 (Human betaherpesvirus 5 [11])	EC50 (Human betaherpesvirus 5 [12])	EC50 (Human betaherpesvirus 5 [13])	EC50 (Human betaherpesvirus 5 [14])	EC50 (Human betaherpesvirus 5 [15])	EC50 (Human betaherpesvirus 5 [16])	Activity [17]	Activity (Sindbis virus)	Activity (Coxsackievirus B4 [18])	Activity [19]	Activity (Human alphaherpesvirus 1 [20])	Activity (Coxsackievirus B4 [21])	further results
O=S1(=O)C=C(OCc2ccccc2)C(Cc2ccccc2)(Cc2ccccc2)O1	> 50 µM	50 µM	> 5 µM	5 µM	200 µM	200 µM															selectivity ratio [7]: ≤ 4; selectivity ratio [8]: ≤ 4
Nc1nc(N)c2ncn(CCOCP(=O)(O)O)c2n1 [PMEDAP]							1.9 µM	25 µM	3.5 µM	37 µM	0.82 µM	> 50 µM	8.4 µM	7.7 µM							
CCC1(Cc2ccccc2)OS(=O)(=O)C=C1OCc1ccc(OC)cc1 (racemic)	142 µM	200 µM	120 µM	106 µM	≥ 200 µM	> 200 µM									inactive	inactive	inactive	inactive	inactive	inactive	Activity [22]: inactive; Activity (Human alphaherpesvirus 1 [23]): inactive; Activity (Human alphaherpesvirus 2): inactive; Activity (Vaccinia virus): inactive; Activity [24]: inactive; Activity (Punta Toro virus): inactive
CCC1(Cc2ccccc2)OS(=O)(=O)C=C1OCc1ccc(Cl)cc1 (racemic)	9.7 µM	10.4 µM	7.6 µM	5.7 µM	≥ 50 µM	> 200 µM	11 µM	9.6 µM	11 µM	12 µM	9.9 µM	1.1 µM	11 µM	11 µM	inactive	inactive	inactive	inactive	inactive	inactive	Activity [22]: inactive; Activity (Human alphaherpesvirus 1 [23]): inactive; Activity (Human alphaherpesvirus 2): inactive; Activity (Vaccinia virus): inactive; Activity [24]: inactive; EC50 (Human alphaherpesvirus 3 [25]): 10 µM; Activity (Punta Toro virus): inactive
CCC1(Cc2ccccc2)OS(=O)(=O)C=C1OCCc1ccccc1 (racemic)	9.3 µM	6.9 µM	5.7 µM	7.5 µM	≥ 20 µM	48 µM									inactive	inactive	inactive	inactive	inactive	inactive	Activity [22]: inactive; Activity (Human alphaherpesvirus 1 [23]): inactive; Activity (Human alphaherpesvirus 2): inactive; Activity (Vaccinia virus): inactive; Activity [24]: inactive; Activity (Punta Toro virus): inactive
CCC1(Cc2ccccc2)OS(=O)(=O)C=C1OCc1ccccc1 (racemic)	9.3 µM	13 µM	6.4 µM	5.6 µM	≥ 50 µM	200 µM									inactive	inactive	inactive	inactive	inactive	inactive	Activity (Human respirovirus 3): inactive; Activity [22]: inactive; Activity (Human alphaherpesvirus 1 [23]): inactive; Activity (Human alphaherpesvirus 2): inactive; Activity (Vaccinia virus): inactive; Activity [24]: inactive; EC50 (Human alphaherpesvirus 3 [25]): 3.6 µM; selectivity ratio [7]: ≥ 5; selectivity ratio [8]: ≥ 5; Activity (Punta Toro virus): inactive
Nc1nc2c(ncn2COCCO)c(=O)[nH]1 [ACYCLOVIR]			1.1 µM	72 µM	> 200 µM	733 µM							15 µM								
Nc1ccn(C[C@@H](CO)OCP(=O)(O)O)c(=O)n1 [CIDOFOVIR]	0.5 µM	0.3 µM			> 150 µM	74 µM	0.74 µM	0.045 µM	1 µM	0.092 µM	0.55 µM	0.095 µM	0.076 µM	0.069 µM							
CCC1(Cc2ccccc2)OS(=O)(=O)C=C1OCc1ccccc1Cl (racemic)	> 4 µM	> 4 µM	8.7 µM	10 µM	≥ 20 µM	38 µM															EC50 (Human alphaherpesvirus 3 [25]): > 5 µM
CCC1(Cc2ccccc2)OS(=O)(=O)C=C1OCc1ccc(F)cc1 (racemic)	7 µM	15 µM	8.6 µM	8.6 µM	≥ 50 µM	> 50 µM															EC50 (Human alphaherpesvirus 3 [25]): 10.4 µM; EC50 (Human alphaherpesvirus 3 [26]): 9.3 µM
Nc1nc2c(ncn2COC(CO)CO)c(=O)[nH]1 [GANCICLOVIR]	3.6 µM				> 400 µM	134 µM	4.3 µM		4 µM	3.5 µM	1.2 µM	0.69 µM	0.7 µM	0.66 µM							
Nc1ncnc2c1ncn2C[C@@H](CO)OCP(=O)(O)O							2.1 µM	0.036 µM	2.1 µM	0.12 µM	1.9 µM	0.08 µM	0.17 µM	0.2 µM							
O=C(O)P(=O)(O)O [FOSCARNET]							20 µM	95 µM	11 µM	63 µM	13 µM	35 µM	13 µM	11 µM							
